{"source": "ChEMBL document CHEMBL3352720", "about": "“Novel alkylphospholipid-DTC hybrids as promising agents against endocrine related cancers acting via modulation of Akt-pathway” (Eur J Med Chem, 2014)", "key": {"[1]": {"assay": "Antiproliferative activity against human DU145 cells assessed as inhibition of cell proliferation incubated for 18 hrs followed by MTT addition for 4 hrs by MTT assay", "type": "functional, cell-based", "conditions": "DU-145", "outline": "(§1)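 MTT assay. Cells were grown in DMEM with 10% FBS at 37 °C, 5% CO2, 90% relative humidity. 1 × 10⁴ cells per well were seeded and held 24 h, then exposed to compounds diluted in culture medium for 18 h. MTT (5 mg/mL stock) was added for a further 4 h.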"}, "[2]": {"assay": "Antiproliferative activity against human PC3 cells assessed as inhibition of cell proliferation incubated for 18 hrs followed by MTT addition for 4 hrs by MTT assay", "type": "functional, cell-based", "conditions": "PC-3", "outline": "as §1"}, "MCF7": {"tested_on": "MCF7", "assay": "Antiproliferative activity against human MCF7 cells assessed as inhibition of cell proliferation incubated for 18 hrs followed by MTT addition for 4 hrs by MTT assay", "type": "functional, cell-based", "outline": "as §1"}, "HEK293": {"tested_on": "HEK293", "assay": "Antiproliferative activity against HEK293 cells assessed as inhibition of cell proliferation incubated for 18 hrs followed by MTT addition for 4 hrs by MTT assay", "type": "cell-based", "conditions": "Homo sapiens", "outline": "as §1"}, "MDA-MB-231": {"tested_on": "MDA-MB-231", "assay": "Antiproliferative activity against human MDA-MB-231 cells assessed as inhibition of cell proliferation incubated for 18 hrs followed by MTT addition for 4 hrs by MTT assay", "type": "functional, cell-based", "outline": "as §1"}}}
{"smiles": "CCCOP(=O)(O)OCCSC(=S)N1CCN(C)CC1", "values": [{"measurement": "IC50", "setting": "[1]", "value": "> 100", "unit": "µM"}, {"measurement": "IC50", "setting": "[2]", "value": "> 100", "unit": "µM"}, {"measurement": "IC50", "setting": "MCF7", "value": 59, "unit": "µM"}, {"measurement": "IC50", "setting": "HEK293", "value": 39.6, "unit": "µM"}, {"measurement": "IC50", "setting": "MDA-MB-231", "value": 62, "unit": "µM"}]}
{"smiles": "CCCOP(=O)(O)OCCSC(=S)N1CCCCCC1", "values": [{"measurement": "IC50", "setting": "[1]", "value": 86.1, "unit": "µM"}, {"measurement": "IC50", "setting": "[2]", "value": "> 100", "unit": "µM"}, {"measurement": "IC50", "setting": "MCF7", "value": 74, "unit": "µM"}, {"measurement": "IC50", "setting": "HEK293", "value": 54, "unit": "µM"}, {"measurement": "IC50", "setting": "MDA-MB-231", "value": 38, "unit": "µM"}]}
{"smiles": "CCCCCCCCOP(=O)(O)OCCSC(=S)N1CCCCCC1", "values": [{"measurement": "IC50", "setting": "[1]", "value": 59.1, "unit": "µM"}, {"measurement": "IC50", "setting": "[2]", "value": 56.8, "unit": "µM"}, {"measurement": "IC50", "setting": "MCF7", "value": 78, "unit": "µM"}, {"measurement": "IC50", "setting": "HEK293", "value": "> 100", "unit": "µM"}, {"measurement": "IC50", "setting": "MDA-MB-231", "value": 27, "unit": "µM"}]}
{"smiles": "CCCOP(=O)(O)OCCSC(=S)N1CCCCC1", "values": [{"measurement": "IC50", "setting": "[1]", "value": "> 100", "unit": "µM"}, {"measurement": "IC50", "setting": "[2]", "value": "> 100", "unit": "µM"}, {"measurement": "IC50", "setting": "MCF7", "value": "> 100", "unit": "µM"}, {"measurement": "IC50", "setting": "HEK293", "value": "> 100", "unit": "µM"}, {"measurement": "IC50", "setting": "MDA-MB-231", "value": 68, "unit": "µM"}]}
{"smiles": "CCCCCCOP(=O)(O)OCCSC(=S)N1CCCCC1", "values": [{"measurement": "IC50", "setting": "[1]", "value": "> 100", "unit": "µM"}, {"measurement": "IC50", "setting": "[2]", "value": "> 100", "unit": "µM"}, {"measurement": "IC50", "setting": "MCF7", "value": 62, "unit": "µM"}, {"measurement": "IC50", "setting": "HEK293", "value": "> 100", "unit": "µM"}, {"measurement": "IC50", "setting": "MDA-MB-231", "value": 85, "unit": "µM"}]}
{"smiles": "CCCCCCCCOP(=O)(O)OCCSC(=S)N1CCCCC1", "values": [{"measurement": "IC50", "setting": "[1]", "value": "> 100", "unit": "µM"}, {"measurement": "IC50", "setting": "[2]", "value": "> 100", "unit": "µM"}, {"measurement": "IC50", "setting": "MCF7", "value": 26, "unit": "µM"}, {"measurement": "IC50", "setting": "HEK293", "value": 69, "unit": "µM"}, {"measurement": "IC50", "setting": "MDA-MB-231", "value": 11.9, "unit": "µM"}]}
{"smiles": "CCCCCCOP(=O)(O)OCCSC(=S)N1CCN(C)CC1", "values": [{"measurement": "IC50", "setting": "[1]", "value": "> 100", "unit": "µM"}, {"measurement": "IC50", "setting": "[2]", "value": "> 100", "unit": "µM"}, {"measurement": "IC50", "setting": "MCF7", "value": 58, "unit": "µM"}, {"measurement": "IC50", "setting": "HEK293", "value": "> 100", "unit": "µM"}, {"measurement": "IC50", "setting": "MDA-MB-231", "value": 73, "unit": "µM"}]}
{"smiles": "CCCCCCCCOP(=O)(O)OCCSC(=S)N1CCCC1", "values": [{"measurement": "IC50", "setting": "[1]", "value": 47.1, "unit": "µM"}, {"measurement": "IC50", "setting": "[2]", "value": "> 100", "unit": "µM"}, {"measurement": "IC50", "setting": "MCF7", "value": 53, "unit": "µM"}, {"measurement": "IC50", "setting": "HEK293", "value": 28.3, "unit": "µM"}, {"measurement": "IC50", "setting": "MDA-MB-231", "value": 69, "unit": "µM"}]}
{"smiles": "CCCCCCCCCCCCCCCCOP(=O)(O)OCCSC(=S)N1CCN(C)CC1", "values": [{"measurement": "IC50", "setting": "[1]", "value": 49.3, "unit": "µM"}, {"measurement": "IC50", "setting": "[2]", "value": 95.2, "unit": "µM"}, {"measurement": "IC50", "setting": "MCF7", "value": "> 100", "unit": "µM"}, {"measurement": "IC50", "setting": "HEK293", "value": "> 100", "unit": "µM"}, {"measurement": "IC50", "setting": "MDA-MB-231", "value": "> 100", "unit": "µM"}]}
{"smiles": "CCCCCCCCCCOP(=O)(O)OCCSC(=S)N1CCCCCC1", "values": [{"measurement": "IC50", "setting": "[1]", "value": 23.9, "unit": "µM"}, {"measurement": "IC50", "setting": "[2]", "value": 32.9, "unit": "µM"}, {"measurement": "IC50", "setting": "MCF7", "value": 43.3, "unit": "µM"}, {"measurement": "IC50", "setting": "HEK293", "value": 70, "unit": "µM"}, {"measurement": "IC50", "setting": "MDA-MB-231", "value": 11.4, "unit": "µM"}]}
{"smiles": "CCCCCCCCOP(=O)(O)OCCSC(=S)N1CCN(C)CC1", "values": [{"measurement": "IC50", "setting": "[1]", "value": "> 100", "unit": "µM"}, {"measurement": "IC50", "setting": "[2]", "value": "> 100", "unit": "µM"}, {"measurement": "IC50", "setting": "MCF7", "value": 46, "unit": "µM"}, {"measurement": "IC50", "setting": "HEK293", "value": 86, "unit": "µM"}, {"measurement": "IC50", "setting": "MDA-MB-231", "value": 58.5, "unit": "µM"}]}
{"smiles": "CCCCCCOP(=O)(O)OCCSC(=S)N1CCCC1", "values": [{"measurement": "IC50", "setting": "[1]", "value": "> 100", "unit": "µM"}, {"measurement": "IC50", "setting": "[2]", "value": "> 100", "unit": "µM"}, {"measurement": "IC50", "setting": "MCF7", "value": 100, "unit": "µM"}, {"measurement": "IC50", "setting": "HEK293", "value": "> 100", "unit": "µM"}, {"measurement": "IC50", "setting": "MDA-MB-231", "value": 54, "unit": "µM"}]}
{"smiles": "CCCCCCOP(=O)(O)OCCSC(=S)N1CCCCCC1", "values": [{"measurement": "IC50", "setting": "[1]", "value": 77.4, "unit": "µM"}, {"measurement": "IC50", "setting": "[2]", "value": "> 100", "unit": "µM"}, {"measurement": "IC50", "setting": "MCF7", "value": 55, "unit": "µM"}, {"measurement": "IC50", "setting": "HEK293", "value": 70.5, "unit": "µM"}, {"measurement": "IC50", "setting": "MDA-MB-231", "value": 17.2, "unit": "µM"}]}
{"smiles": "CCCCCCCCCCCCCCCCOP(=O)(O)OCCSC(=S)N1CCCC1", "values": [{"measurement": "IC50", "setting": "[1]", "value": 28.9, "unit": "µM"}, {"measurement": "IC50", "setting": "[2]", "value": 65.7, "unit": "µM"}, {"measurement": "IC50", "setting": "MCF7", "value": 72, "unit": "µM"}, {"measurement": "IC50", "setting": "HEK293", "value": "> 100", "unit": "µM"}, {"measurement": "IC50", "setting": "MDA-MB-231", "value": 69, "unit": "µM"}]}
{"smiles": "CCCCCCCCCCOP(=O)(O)OCCSC(=S)N1CCN(C)CC1", "values": [{"measurement": "IC50", "setting": "[1]", "value": 82.3, "unit": "µM"}, {"measurement": "IC50", "setting": "[2]", "value": 80, "unit": "µM"}, {"measurement": "IC50", "setting": "MCF7", "value": 99.6, "unit": "µM"}, {"measurement": "IC50", "setting": "HEK293", "value": "> 100", "unit": "µM"}, {"measurement": "IC50", "setting": "MDA-MB-231", "value": 29, "unit": "µM"}]}
{"smiles": "CCCOP(=O)(O)OCCSC(=S)N1CCCC1", "values": [{"measurement": "IC50", "setting": "[1]", "value": "> 100", "unit": "µM"}, {"measurement": "IC50", "setting": "[2]", "value": "> 100", "unit": "µM"}, {"measurement": "IC50", "setting": "MCF7", "value": 73, "unit": "µM"}, {"measurement": "IC50", "setting": "HEK293", "value": "> 100", "unit": "µM"}, {"measurement": "IC50", "setting": "MDA-MB-231", "value": 67, "unit": "µM"}]}
{"smiles": "CCCCCCCCCCCCCCCCOP(=O)(O)OCCSC(=S)N1CCCCCC1", "values": [{"measurement": "IC50", "setting": "[1]", "value": 17.6, "unit": "µM"}, {"measurement": "IC50", "setting": "[2]", "value": 32.1, "unit": "µM"}, {"measurement": "IC50", "setting": "MCF7", "value": "> 100", "unit": "µM"}, {"measurement": "IC50", "setting": "HEK293", "value": "> 100", "unit": "µM"}, {"measurement": "IC50", "setting": "MDA-MB-231", "value": "> 100", "unit": "µM"}]}
{"smiles": "CCCCCCCCCCOP(=O)(O)OCCSC(=S)N1CCCC1", "values": [{"measurement": "IC50", "setting": "[1]", "value": 46.1, "unit": "µM"}, {"measurement": "IC50", "setting": "[2]", "value": 56.1, "unit": "µM"}, {"measurement": "IC50", "setting": "MCF7", "value": 70, "unit": "µM"}, {"measurement": "IC50", "setting": "HEK293", "value": "> 100", "unit": "µM"}, {"measurement": "IC50", "setting": "MDA-MB-231", "value": 67, "unit": "µM"}]}
